By Ki is commonly meant the dissociation constant of the complex between target and ligand, obtained from inhibition or displacement.

In experiment [1] the target is Sodium-dependent dopamine transporter (Rattus norvegicus, UniProt P23977). Nature of the experiment: Ability to inhibit [3H]DA uptake through DAT in rat synaptosomes. Type of experiment: subcellular, Brain. Summed up: (§1)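 Uptake inhibition values given as Ki. Each experiment tested six drug concentrations in triplicate, with two to four independent experiments per compound. Values are means ± SEM.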
Sequence of Sodium-dependent dopamine transporter (P23977 whole entry): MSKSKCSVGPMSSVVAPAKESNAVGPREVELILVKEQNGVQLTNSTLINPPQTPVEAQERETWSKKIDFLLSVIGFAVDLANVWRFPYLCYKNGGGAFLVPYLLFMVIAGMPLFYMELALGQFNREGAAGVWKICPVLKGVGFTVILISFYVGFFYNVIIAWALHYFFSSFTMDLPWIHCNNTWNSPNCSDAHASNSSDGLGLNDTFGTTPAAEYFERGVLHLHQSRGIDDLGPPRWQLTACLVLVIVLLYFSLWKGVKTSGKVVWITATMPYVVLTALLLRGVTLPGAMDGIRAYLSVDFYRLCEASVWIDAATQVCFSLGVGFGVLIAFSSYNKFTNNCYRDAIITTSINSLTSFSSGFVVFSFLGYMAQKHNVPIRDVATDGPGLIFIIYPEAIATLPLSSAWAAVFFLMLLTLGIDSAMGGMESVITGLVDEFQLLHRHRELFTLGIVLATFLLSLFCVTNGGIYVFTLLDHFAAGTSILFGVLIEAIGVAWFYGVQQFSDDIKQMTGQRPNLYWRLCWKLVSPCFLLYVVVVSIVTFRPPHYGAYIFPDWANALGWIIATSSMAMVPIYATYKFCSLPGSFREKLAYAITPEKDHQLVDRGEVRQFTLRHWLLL

Experiment [2] has as its target Sodium-dependent serotonin transporter (Rattus norvegicus, UniProt P31652). As to the kind of experiment: Ability to inhibit [3H]5-HT uptake through SERT in rat synaptosomes. Type of experiment: subcellular, Brain. Summed up:
as §1

The target of experiment [3] is Norepinephrine transporter (Rattus norvegicus, UniProt Q9WTR4). Nature of the experiment: Ability to inhibit [3H]NE uptake through NET in rat synaptosomes. In kind it is subcellular, Brain. Summed up:
as §1

The target in experiment [4] is Monoamine transporters; serotonin & dopamine (Rattus norvegicus) (UniProt P31652+P23977). As to the kind of experiment: Selectivity towards rat SERT over DAT. In kind it is protein assay.
Sequence of Monoamine transporters; serotonin & dopamine (Rattus norvegicus) (P23977 whole entry, looked up): as the sequence (P23977 whole entry) above
Sequence of Monoamine transporters; serotonin & dopamine (Rattus norvegicus) (P31652 whole entry, looked up): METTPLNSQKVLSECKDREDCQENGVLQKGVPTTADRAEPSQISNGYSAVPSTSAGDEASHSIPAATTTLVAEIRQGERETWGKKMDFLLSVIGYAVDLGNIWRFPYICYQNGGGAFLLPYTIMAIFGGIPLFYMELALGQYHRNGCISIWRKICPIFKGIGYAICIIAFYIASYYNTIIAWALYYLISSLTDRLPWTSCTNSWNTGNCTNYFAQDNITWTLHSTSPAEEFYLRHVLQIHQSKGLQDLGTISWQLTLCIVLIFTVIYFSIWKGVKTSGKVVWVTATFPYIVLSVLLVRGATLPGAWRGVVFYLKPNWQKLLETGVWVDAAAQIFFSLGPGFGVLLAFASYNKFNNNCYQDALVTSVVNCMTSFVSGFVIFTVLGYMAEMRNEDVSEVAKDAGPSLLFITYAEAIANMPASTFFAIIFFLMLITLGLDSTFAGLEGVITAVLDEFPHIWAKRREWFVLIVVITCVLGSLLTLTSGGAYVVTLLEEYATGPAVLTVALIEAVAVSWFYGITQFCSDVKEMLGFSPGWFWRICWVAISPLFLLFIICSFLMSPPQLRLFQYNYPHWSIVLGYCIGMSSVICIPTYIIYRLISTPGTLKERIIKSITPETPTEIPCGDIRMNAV

Sequence of Norepinephrine transporter (Q9WTR4 whole entry): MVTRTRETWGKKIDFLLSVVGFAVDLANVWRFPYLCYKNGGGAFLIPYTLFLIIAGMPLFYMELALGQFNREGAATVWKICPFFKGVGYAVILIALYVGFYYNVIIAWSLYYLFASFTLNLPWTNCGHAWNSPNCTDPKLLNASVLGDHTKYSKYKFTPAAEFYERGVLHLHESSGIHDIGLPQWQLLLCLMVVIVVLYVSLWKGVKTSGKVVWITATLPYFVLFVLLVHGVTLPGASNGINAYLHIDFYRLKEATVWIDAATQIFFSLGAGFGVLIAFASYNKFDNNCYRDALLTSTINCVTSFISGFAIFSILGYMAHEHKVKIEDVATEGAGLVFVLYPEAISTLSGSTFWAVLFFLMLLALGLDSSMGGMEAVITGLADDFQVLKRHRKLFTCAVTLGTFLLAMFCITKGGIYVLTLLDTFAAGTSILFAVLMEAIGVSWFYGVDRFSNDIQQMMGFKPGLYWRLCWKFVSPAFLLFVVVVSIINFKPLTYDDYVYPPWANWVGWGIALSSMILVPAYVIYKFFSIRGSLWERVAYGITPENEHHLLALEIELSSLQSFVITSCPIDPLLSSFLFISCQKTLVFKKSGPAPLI
Sequence of Sodium-dependent serotonin transporter (P31652 whole entry): as the sequence (P31652 whole entry, looked up) above

As to `CC(=O)OCCSC[C@@H]1CN(C)CC[C@@H]1c1ccc(Cl)cc1`, the inhibition constant Ki in experiment [1] turned out to be 46 nM; in experiment [2] it was 469 nM; in experiment [3], 30 nM. The Ratio Ki in experiment [4] is 10.1.

Take `CN1CC[C@H](c2ccc(Cl)cc2)[C@H](CSCC(=O)N2CCCCC2)C1`: the Ki in experiment [1] came out at 34 nM; in experiment [2] it was 42 nM; in experiment [3], 13 nM. In addition, the Ratio Ki in experiment [4] was 1.22.

For the compound `COC(=O)CSC[C@@H]1CN(C)CC[C@H]1c1ccc(Cl)cc1`, the Ki amounted to 2620 nM in experiment [1], 69 nM in experiment [2] and 57 nM in experiment [3]. Further, the Ratio Ki in experiment [4] stood at 0.03.

Turning to `CN1CC[C@@H](c2ccc(Cl)cc2)[C@H](CSCC(=O)NCCc2ccccc2)C1`, the Ki in experiment [1] was 23 nM; in experiment [2] it was 68 nM; in experiment [3], 178 nM. Besides, the Ratio Ki in experiment [4] was found to be 2.97.

Turning to `CN1CC[C@H](c2ccc(Cl)cc2)[C@H](CSCC(=O)NCc2ccccc2)C1`, the results for the Ki in experiment [1], in experiment [2] and in experiment [3] were 3.9 nM, 23 nM and 85 nM, respectively. In addition, the Ratio Ki in experiment [4] is 5.81.

In the case of `COC(=O)CSC[C@H]1CN(C)CC[C@H]1c1ccc(Cl)cc1`, the Ki in experiment [1] was 598 nM; in experiment [2], 403 nM; in experiment [3], 98 nM. Also, in experiment [4], the Ratio Ki was found to be 0.67.

As to `CC(=O)OCCSC[C@H]1CN(C)CC[C@H]1c1ccc(Cl)cc1`, the Ki is 177 nM in experiment [1], 125 nM in experiment [2] and 610 nM in experiment [3]. In addition, the Ratio Ki in experiment [4] was determined as 0.71.

In the case of `CNC(=O)CSC[C@@H]1CN(C)CC[C@H]1c1ccc(Cl)cc1`, the figures for the Ki in experiment [1] and in experiment [2] were 164 nM and 116 nM, respectively.

As for `CN1CC[C@@H](c2ccc(Cl)cc2)[C@@H](CSCC(=O)Nc2cccc3ccccc23)C1`, the inhibition constant (Ki) is 102 nM in experiment [1], 108 nM in experiment [2] and 101 nM in experiment [3]. Also, the Ratio Ki in experiment [4] came out at 1.06.

In the case of `COC(=O)[C@H]1CN(C)CC[C@H]1c1ccc(Cl)cc1`, the inhibition constant Ki in experiment [1] came out at 1560 nM; in experiment [2] it was 56 nM; in experiment [3] it was 415 nM. Moreover, the Ratio Ki in experiment [4] worked out at 0.04.

Consider `CN1CC[C@@H](c2ccc(Cl)cc2)[C@@H](CSCC(=O)N(C)C)C1`, for which the results for the Ki in experiment [1], in experiment [2] and in experiment [3] were 176 nM, 173 nM and 47 nM, respectively. Besides, the Ratio Ki in experiment [4] was determined as 0.98.

`CNC(=O)CSC[C@@H]1CN(C)CC[C@@H]1c1ccc(Cl)cc1`: the Ki in experiment [1] worked out at 311 nM; in experiment [2], 347 nM.

As to `CN1CC[C@@H](c2ccc(Cl)cc2)[C@H](CSCC(N)=O)C1`, the Ki in experiment [1] was found to be 1100 nM; in experiment [2], 545 nM; in experiment [3], 53 nM. In experiment [4], the Ratio Ki was 0.49.

As for `CN1CC[C@H](c2ccc(Cl)cc2)[C@H](CSCC(N)=O)C1`, the Ki in experiment [1] worked out at 54 nM; in experiment [2], 21 nM; in experiment [3], 69 nM. Besides, the Ratio Ki in experiment [4] was 0.39.

For the compound `CN1CC[C@@H](c2ccc(Cl)cc2)[C@@H](CSCC(=O)Nc2ccccc2)C1`, the Ki in experiment [1] stood at 80 nM; in experiment [2], 91 nM; in experiment [3] it was 1060 nM. Besides, in experiment [4], the Ratio Ki amounted to 1.13.

On to `CN1CC[C@@H](c2ccc(Cl)cc2)[C@H](CSCC(=O)NCc2ccccc2)C1`, for which the Ki in experiment [1] was 1570 nM; in experiment [2], 753 nM; in experiment [3] it was 32 nM. In experiment [4], the Ratio Ki was 0.48.

On to `CC(=O)OCCSC[C@@H]1CN(C)CC[C@H]1c1ccc(Cl)cc1`, for which the Ki is 536 nM in experiment [1], 130 nM in experiment [2] and 52 nM in experiment [3]. The Ratio Ki in experiment [4] was 0.24.

Turning to `CN1CC[C@@H](c2ccc(Cl)cc2)[C@H](CSCCOC(=O)c2ccccc2)C1`, the inhibitory constant (Ki) in experiment [1] was determined as 378 nM; in experiment [2], 71 nM; in experiment [3], 56 nM. Also, the Ratio Ki in experiment [4] amounted to 0.19.

In the case of `CN1CC[C@@H](c2ccc(Cl)cc2)[C@H](CSCCO)C1`, the Ki in experiment [1] was 185 nM; in experiment [2], 129 nM; in experiment [3], 123 nM. The Ratio Ki in experiment [4] amounted to 0.69.

Consider `CN1CC[C@@H](c2ccc(Cl)cc2)[C@@H](CSCC(=O)N2CCCCC2)C1`, for which the inhibitory constant (Ki) in experiment [1] is more than 3000 nM; in experiment [2] it was 572 nM; in experiment [3] it was 134 nM. In experiment [4], the Ratio Ki is less than 0.19.

Turning to `CN1CC[C@@H](c2ccc(Cl)cc2)[C@@H](CSCCOC(=O)c2ccccc2)C1`, the inhibition constant (Ki) in experiment [1] is 1470 nM; in experiment [2], 270 nM; in experiment [3], 143 nM. Moreover, the Ratio Ki in experiment [4] amounted to 0.18.

With `CC(C)NC(=O)CSC[C@@H]1CN(C)CC[C@@H]1c1ccc(Cl)cc1`, the results for the inhibitory constant (Ki) in experiment [1], in experiment [2] and in experiment [3] were 13 nM, 154 nM and 16 nM, respectively. The Ratio Ki in experiment [4] worked out at 11.5.

Take `CN1CC[C@@H](c2ccc(Cl)cc2)[C@@H](CSCC(=O)NCc2ccccc2)C1`: the results for the inhibitory constant (Ki) in experiment [1], in experiment [2] and in experiment [3] were 302 nM, 22 nM and 54 nM, respectively. Besides, the Ratio Ki in experiment [4] came out at 0.07.

With `CNC(=O)CSC[C@H]1CN(C)CC[C@H]1c1ccc(Cl)cc1`, the inhibitory constant (Ki) in experiment [1] turned out to be 215 nM; in experiment [2], 1770 nM.

`CN1CC[C@H](c2ccc(Cl)cc2)[C@H](CSCCO)C1`: the inhibition constant Ki in experiment [1] was determined as 37 nM; in experiment [2], 185 nM; in experiment [3] it was 26 nM. For the same compound, the Ratio Ki in experiment [4] came out at 5.

In the case of `CN1CC[C@@H](c2ccc(Cl)cc2)[C@H](CSCC(=O)N2CCCCC2)C1`, the Ki in experiment [1] is more than 3000 nM; in experiment [2], 190 nM; in experiment [3], 82 nM. The Ratio Ki in experiment [4] was less than 0.06.

`CN1CC[C@H](c2ccc(Cl)cc2)[C@H](CSCC(=O)N(C)C)C1`: the inhibition constant (Ki) in experiment [1] was determined as 17 nM; in experiment [2] it was 8.8 nM; in experiment [3] it was 63 nM. Besides, the Ratio Ki in experiment [4] turned out to be 0.53.

In the case of `CN1CC[C@@H](c2ccc(Cl)cc2)[C@H](CSCC(=O)N(C)C)C1`, the Ki in experiment [1] was more than 3000 nM; in experiment [2], 186 nM; in experiment [3], 218 nM. Besides, the Ratio Ki in experiment [4] was less than 0.06.

`CN1CC[C@@H](c2ccc(Cl)cc2)[C@@H](CSCCO)C1`: the inhibition constant (Ki) is 160 nM in experiment [1], 305 nM in experiment [2] and more than 3000 nM in experiment [3]. Moreover, the Ratio Ki in experiment [4] worked out at 1.91.

As for `CC(C)NC(=O)CSC[C@@H]1CN(C)CC[C@H]1c1ccc(Cl)cc1`, the Ki in experiment [1] was determined as 663 nM; in experiment [2], 138 nM; in experiment [3], 67 nM. Also, the Ratio Ki in experiment [4] was found to be 0.21.

For `CN1CC[C@@H](c2ccc(Cl)cc2)[C@@H](CSCC(=O)NCCc2ccccc2)C1`, the Ki in experiment [1] is 112 nM; in experiment [2], 121 nM; in experiment [3], 100 nM. In experiment [4], the Ratio Ki worked out at 1.08.

Consider `CC(C)NC(=O)CSC[C@H]1CN(C)CC[C@H]1c1ccc(Cl)cc1`, for which the inhibition constant (Ki) was determined as 142 nM in experiment [1], 36 nM in experiment [2] and 11 nM in experiment [3]. The Ratio Ki in experiment [4] stood at 0.25.

Turning to `COC(=O)CSC[C@@H]1CN(C)CC[C@@H]1c1ccc(Cl)cc1`, the results for the inhibitory constant (Ki) in experiment [1], in experiment [2] and in experiment [3] were 38 nM, 182 nM and 22 nM, respectively. Moreover, the Ratio Ki in experiment [4] worked out at 4.88.

The values above are taken from ChEMBL document CHEMBL1141218, “Further structure-activity relationship studies of piperidine-based monoamine transporter inhibitors: effects of piperidine ring stereochemistry on potency. Identification of norepinephrine transporter selective ligands and broad-spectrum transporter inhibitors” (J Med Chem, 2005).
